Measurements taken from ChEMBL document CHEMBL1126238, “Chemical and enzyme-mediated oxidation of the serotonergic neurotoxin 5,7-dihydroxytryptamine: mechanistic insights” (J Med Chem, 1992).

Assays:
Assay type in all cases: ADME
[1] = Influence of Catalase (100 ug/mL) on the transition metal [Fe2+] (100 uM) ion mediated autoxidation.
Summary of the method: (§1)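 5,7-Dihydroxytryptamine (1.0 mM, 3.0 mL) in pH 7.4 phosphate buffer (ionic strength 0.1) at 37 °C. Runs contained 10 μM Cu2+ (as CuSO4) or 100 μM Fe2+, Fe3+ or Mn2+, alone or with catalase (100 μg/mL) or SOD (333 units/mL). The initial O2 uptake rate was measured by Clark-type oxygen electrode. Values are mean (n ≥ 2) ± SD.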

[2] = Influence of Catalase (100 ug/mL) on the transition metal [Fe3+] (100 uM) ion mediated autoxidation.; summary of the method: as §1
[3] = Effect of complexing agent DTPA (0.5 uM) on the initial rate of oxygen consumption during the autooxidation
Summary of the method: (§2)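 5,7-Dihydroxytryptamine (1.0 mM) in 3.0 mL air-saturated pH 7.4 phosphate buffer (ionic strength 0.1), 37 °C, with metal ion and/or chelator (DTPA or EDTA) added; Cu2+ supplied as CuSO4. The initial O2 consumption rate (nmol O2/min) was read with a Clark-type oxygen electrode. Values are mean (n ≥ 2) ± SD.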

[4] = Effect of complexing agent DTPA (10 uM) on the initial rate of oxygen consumption during the autooxidation; summary of the method: as §2
[5] = Influence of superoxide dismutase SOD (333 units/mL) on the transition metal Cu2+ (10 uM) ion mediated autoxidation.; summary of the method: as §1
[6] = Influence of superoxide dismutase SOD (333 units/mL) on the transition metal [Fe3+] (100 uM) ion mediated autoxidation.; summary of the method: as §1
[7] = Influence of superoxide dismutase SOD (333 units/mL) on the transition metal Mn2+ (100 uM) ion mediated autoxidation.; summary of the method: as §1
[8] = Influence of tyrosinase enzyme (18 units/mL) on the initial rate of oxygen consumption at a pH of 7.4.; conditions: pH 7.4
Summary of the method: (§3)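 5,7-Dihydroxytryptamine (1.0 mM) in 3.0 mL air-saturated phosphate buffer (ionic strength 0.1) at the stated pH, with bovine ceruloplasmin or mushroom tyrosinase at the listed units/mL. Initial O2 consumption (nmol O2/min) was recorded with a Clark-type oxygen electrode.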

[9] = Influence of tyrosinase enzyme (36 units/mL) on the initial rate of oxygen consumption at a pH of 7.4.; conditions: pH 7.4; summary of the method: as §3
[10] = Influence of tyrosinase enzyme (4.5 units/mL) on the initial rate of oxygen consumption at a pH of 7.4.; conditions: pH 7.4; summary of the method: as §3
[11] = Influence of tyrosinase enzyme (9 units/mL) on the initial rate of oxygen consumption at a pH of 7.4.; conditions: pH 7.4; summary of the method: as §3
[12] = Initial rate of oxygen consumption during the autooxidation of the compound.; summary of the method: as §2
[13] = Effect of transition metal ion and complexing agent Cu2+ (10 uM) +DTPA (1 uM) on the initial rate of oxygen consumption during the autooxidation; summary of the method: as §2
[14] = Effect of transition metal ion and complexing agent Cu2+ (10 uM) +EDTA (1 uM) on the initial rate of oxygen consumption during the autooxidation; summary of the method: as §2
[15] = Effect of transition metal ion and complexing agent [Fe2+] (100 uM) +DTPA (10 uM) on the initial rate of oxygen consumption during the autooxidation; summary of the method: as §2
[16] = Effect of transition metal ion and complexing agent [Fe2+] (100 uM) +EDTA (10 uM) on the initial rate of oxygen consumption during the autooxidation; summary of the method: as §2
[17] = Effect of transition metal ion and complexing agent [Fe3+] (100 uM) +DTPA (10 uM) on the initial rate of oxygen consumption during the autooxidation; summary of the method: as §2
[18] = Effect of transition metal ion and complexing agent [Fe3+] (100 uM) +EDTA (10 uM) on the initial rate of oxygen consumption during the autooxidation; summary of the method: as §2
[19] = Effect of transition metal ion and complexing agent Mn2+ (100 uM) +DTPA (10 uM) on the initial rate of oxygen consumption during the autooxidation; summary of the method: as §2
[20] = Effect of transition metal ion and complexing agent Mn2+ (100 uM) +EDTA (10 uM) on the initial rate of oxygen consumption during the autooxidation; summary of the method: as §2
[21] = Influence of Catalase (100 ug/mL) on the transition metal Cu2+ (10 uM) ion mediated autoxidation.; summary of the method: as §1
[22] = Effect of complexing agent DTPA (1 uM) on the initial rate of oxygen consumption during the autooxidation; summary of the method: as §2
[23] = Effect of complexing agent EDTA (1 uM) on the initial rate of oxygen consumption during the autooxidation; summary of the method: as §2
[24] = Effect of transition metal ion Cu2+ (10 uM) on the initial rate of oxygen consumption during the autooxidation; summary of the method: as §2
[25] = Effect of transition metal ion Cu2+ (1 uM) on the initial rate of oxygen consumption during the autooxidation; summary of the method: as §2
[26] = Effect of transition metal ion Cu2+ (20 uM) on the initial rate of oxygen consumption during the autooxidation; summary of the method: as §2
[27] = Effect of transition metal ion Cu2+ (40 uM) on the initial rate of oxygen consumption during the autooxidation; summary of the method: as §2
[28] = Effect of transition metal ion [Fe2+] (100 uM) on the initial rate of oxygen consumption during the autooxidation; summary of the method: as §2
[29] = Effect of transition metal ion [Fe2+] (10 uM) on the initial rate of oxygen consumption during the autooxidation; summary of the method: as §2
[30] = Effect of transition metal ion [Fe2+] (200 uM) on the initial rate of oxygen consumption during the autooxidation; summary of the method: as §2
[31] = Effect of transition metal ion [Fe2+] (50 uM) on the initial rate of oxygen consumption during the autooxidation; summary of the method: as §2
[32] = Effect of transition metal ion [Fe3+] (100 uM) on the initial rate of oxygen consumption during the autooxidation; summary of the method: as §2
[33] = Effect of transition metal ion [Fe3+] (10 uM) on the initial rate of oxygen consumption during the autooxidation; summary of the method: as §2
[34] = Effect of transition metal ion [Fe3+] (200 uM) on the initial rate of oxygen consumption during the autooxidation; summary of the method: as §2
[35] = Effect of transition metal ion [Fe3+] (50 uM) on the initial rate of oxygen consumption during the autooxidation; summary of the method: as §2
[36] = Effect of transition metal ion Mn2+ (100 uM) on the initial rate of oxygen consumption during the autooxidation; summary of the method: as §2
[37] = Effect of transition metal ion Mn2+ (10 uM) on the initial rate of oxygen consumption during the autooxidation; summary of the method: as §2
[38] = Effect of transition metal ion Mn2+ (50 uM) on the initial rate of oxygen consumption during the autooxidation; summary of the method: as §2
[39] = Influence of Catalase (100 ug/mL) on the transition metal Mn2+ (100 uM) ion mediated autoxidation.; summary of the method: as §1
[40] = Influence of ceruplasmin enzyme (10.5 units/mL) on the initial rate of oxygen consumption at a pH of 6.4.; conditions: pH 6.4; summary of the method: as §3
[41] = Influence of ceruplasmin enzyme (10.5 units/mL) on the initial rate of oxygen consumption at a pH of 7.4.; conditions: pH 7.4; summary of the method: as §3
[42] = Influence of ceruplasmin enzyme (21.0 units/mL) on the initial rate of oxygen consumption at a pH of 7.4.; conditions: pH 7.4; summary of the method: as §3
[43] = Influence of ceruplasmin enzyme (42.0 units/mL) on the initial rate of oxygen consumption at a pH of 7.4.; conditions: pH 7.4; summary of the method: as §3
[44] = Influence of peroxidase enzyme (10 units/mL) on the initial rate of oxygen consumption at a pH of 7.4.; conditions: pH 7.4
Summary of the method: (§4)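 Substrate 5,7-dihydroxytryptamine, 1.0 mM, in 3.0 mL air-saturated pH 7.4 phosphate buffer (ionic strength 0.1). Peroxidase was added at the listed units/mL, either with 1.0 mM H2O2 or with no H2O2. The initial O2 consumption rate was measured with a Clark-type oxygen electrode.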

[45] = Influence of peroxidase enzyme (15 units/mL) on the initial rate of oxygen consumption at a pH of 7.4.; conditions: pH 7.4; summary of the method: as §4
[46] = Influence of peroxidase enzyme (5 units/mL) on the initial rate of oxygen consumption at a pH of 7.4.; conditions: pH 7.4; summary of the method: as §4
[47] = Influence of superoxide dismutase SOD (333 units/mL) on the transition metal [Fe2+] (100 uM) ion mediated autoxidation.; summary of the method: as §1

NCCc1c[nH]c2c(O)cc(O)cc12
Rate of O2 consumption [1]: 328 nM/min | Rate of O2 consumption [2]: 51 nM/min | Rate of O2 consumption [3]: 24 nM/min | Rate of O2 consumption [4]: 23.6 nM/min | Rate of O2 consumption [5]: 1583 nM/min | Rate of O2 consumption [6]: 48.5 nM/min | Rate of O2 consumption [7]: 81.2 nM/min | Rate of O2 consumption [8]: 192 nM/min | Rate of O2 consumption [9]: 304 nM/min | Rate of O2 consumption [10]: 85 nM/min | Rate of O2 consumption [11]: 126 nM/min | Rate of O2 consumption [12]: 34.1 nM/min | Rate of O2 consumption [13]: 32.1 nM/min | Rate of O2 consumption [14]: 45.6 nM/min | Rate of O2 consumption [15]: 58 nM/min | Rate of O2 consumption [16]: 712 nM/min | Rate of O2 consumption [17]: 39.2 nM/min | Rate of O2 consumption [18]: 97 nM/min | Rate of O2 consumption [19]: 36.7 nM/min | Rate of O2 consumption [20]: 51.3 nM/min | Rate of O2 consumption [21]: 1524 nM/min | Rate of O2 consumption [22]: 24.2 nM/min | Rate of O2 consumption [23]: 39.6 nM/min | Rate of O2 consumption [24]: 1490 nM/min | Rate of O2 consumption [25]: 638 nM/min | Rate of O2 consumption [26]: 2244 nM/min | Rate of O2 consumption [27]: 2367 nM/min | Rate of O2 consumption [28]: 628 nM/min | Rate of O2 consumption [29]: 252 nM/min | Rate of O2 consumption [30]: 801 nM/min | Rate of O2 consumption [31]: 483 nM/min | Rate of O2 consumption [32]: 86 nM/min | Rate of O2 consumption [33]: 50 nM/min | Rate of O2 consumption [34]: 125 nM/min | Rate of O2 consumption [35]: 68 nM/min | Rate of O2 consumption [36]: 87 nM/min | Rate of O2 consumption [37]: 61 nM/min | Rate of O2 consumption [38]: 70 nM/min | Rate of O2 consumption [39]: 54.5 nM/min | Rate of O2 consumption [40]: 453 nM/min | Rate of O2 consumption [41]: 71.4 nM/min | Rate of O2 consumption [42]: 129 nM/min | Rate of O2 consumption [43]: 240 nM/min | Rate of O2 consumption [44]: 89 nM/min | Rate of O2 consumption [45]: 102 nM/min | Rate of O2 consumption [46]: 79 nM/min | Rate of O2 consumption [47]: 645 nM/min
